In the library only some 5.9% were active in any assay of this set; here they are far more common.
T cruzi growth-1: blocks T. cruzi growth in NIH3T3 culture | T. cruzi beta-gal in NIH3T3, GalScreen luminescence, 90 h | inhibition, % at 8.34 µM | hit rate 5.9% among 77,000;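 active means mean inhibition above about 93%, with at least 55% of replicates each passing it, limit read from the data, passing the limit was not always enough; inconclusive means only one of those two conditions holds; inactive means neither condition holds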
Pf Dd2 growth: inhibitors of Plasmodium falciparum Dd2 growth. activity change, % at 10 µM. P. falciparum Dd2 growth, SYBR Green, 72 h; active compounds read low. hit rate 2.3% among 94,000. AID 1159554; in the data active means activity change below about -80%; inconclusive means no clear call, values can overlap the other calls
KDM4C inh: inhibitors of human demethylase GASC-1 KDM4C; AID 720574; GST-KDM4C 2-372, H3K9me3 peptide, LANCE TR-FRET; hit rate 0.15% among 96,000; inhibition, % at 12.5 µM;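 active means mean replicate inhibition above about 25%, with at least 55% of replicates also reaching it, limit read from the data, passing the limit was not always enough; inconclusive means only one of those two conditions met; inactive means neither condition met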
Target sequence (Q9H3R0 2-372 limits assumed): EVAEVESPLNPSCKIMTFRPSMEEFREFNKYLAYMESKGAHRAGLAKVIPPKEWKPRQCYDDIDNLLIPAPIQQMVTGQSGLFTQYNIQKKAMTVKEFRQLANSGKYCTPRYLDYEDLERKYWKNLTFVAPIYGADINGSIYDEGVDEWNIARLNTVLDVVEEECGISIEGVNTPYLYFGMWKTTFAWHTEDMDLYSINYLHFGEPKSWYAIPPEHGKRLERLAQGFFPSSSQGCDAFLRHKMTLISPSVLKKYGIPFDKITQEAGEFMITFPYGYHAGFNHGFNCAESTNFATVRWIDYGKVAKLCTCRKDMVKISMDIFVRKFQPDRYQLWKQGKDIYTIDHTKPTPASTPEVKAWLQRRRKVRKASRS
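Compound: one test concentration per compound; Material: GST-GASC-1 enzyme fragment 2-372; Amount: GASC-1 enzyme at 10 nM final in reaction; Also added: H3K9me3 peptide substrate, Fe(II), 2-oxoglutarate; Technique: LANCE TR-FRET; Times: 30 min demethylation and 1 h detection at room temperature.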
IDH1 mut inh: blocks human IDH1 R132H reductase activity; O75874; diaphorase/resazurin fluorescence, 60 min; inhibition, % at 10 µM; hit rate 0.18% among 70,000; AID 624101; in the data active means inhibition above about 34%; inconclusive means no clear call, values can overlap the other calls; inactive means below about 11%;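 further: 0% = DMSO and 100% = no enzyme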
T cruzi growth-2: inhibitors of T. cruzi proliferation. T. cruzi beta-gal in NIH3T3, GalScreen luminescence, 90 h. hit rate 72% among 5,600. shares compounds with T cruzi growth-1. inhibition, % at 8.35 µM. AID 651739;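 active means mean replicate inhibition above about 95% and at least 55% of replicates individually reaching it, limit read from the data; inconclusive means only one of the two criteria is met; inactive means neither criterion is met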
T cruzi growth-3: inhibitors of T. cruzi proliferation; inhibition, % at 2.09 µM; shares compounds with T cruzi growth-1; hit rate 21% among 5,600; AID 651740; T. cruzi beta-gal in NIH3T3, GalScreen luminescence, 90 h;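 active means mean inhibition above about 95%, with at least 55% of replicates also reaching it, limit read from the data; inconclusive means meets just one of the two conditions; inactive means meets neither condition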;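 further: plate controls were neutral control median for no effect and positive control median for full effect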
3T3 cytotox: cytotoxicity in mouse NIH/3T3 fibroblasts; shares compounds with T cruzi growth-1; NIH/3T3 viability, CellTiter-Glo ATP luminescence, 90 h; cytotoxicity (signal decrease), % at 8.35 µM; hit rate 14% among 5,600; AID 651742;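 active means mean signal decrease across replicates above about 35% based on untreated-well scatter, with enough replicates individually passing, limit read from the data; inconclusive means no rule stated though some were filed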;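 further: 0% = median of neutral control wells and 100% = median of positive control wells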
NIH3T3 tox 2: NIH/3T3 (mouse) viability loss; hit rate 56% among 5,600; inhibition, % at 24.9 µM; AID 651744; NIH/3T3 viability, CellTiter-Glo ATP luminescence, 90 h; shares compounds with T cruzi growth-1;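 active means mean loss of cell viability signal at or above a set limit, and enough replicates individually reaching it; inconclusive means meets only the mean limit or only the replicate share; inactive means meets neither condition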;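 further: 0% = median of neutral control wells and 100% = median of positive control wells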
* marks the source's active call; other numbers are inactive results; ! = a repeat was not active.

For COc1ccc(S(=O)(=O)N(C)C[C@H]2OCCCC[C@H](C)Oc3ccc(N(C)C)cc3C(=O)N([C@H](C)CO)C[C@@H]2C)cc1 the results were T cruzi growth-1 102*!, Pf Dd2 growth -88*, KDM4C inh 2, IDH1 mut inh 1, T cruzi growth-2 51, T cruzi growth-3 21, 3T3 cytotox -25 and NIH3T3 tox 2 -14.
C[C@@H]1CCCCO[C@H](CN(C)Cc2ccc3c(c2)OCO3)[C@@H](C)CN([C@H](C)CO)C(=O)c2cc(NC(=O)Nc3ccc4c(c3)OCO4)ccc2O1 was read as T cruzi growth-1 inconclusive, Pf Dd2 growth 10, KDM4C inh 1, IDH1 mut inh 0, T cruzi growth-2 110*, T cruzi growth-3 -16, 3T3 cytotox -14 and NIH3T3 tox 2 3.
For C/C=C/c1ccc([C@H]2[C@@H](CO)N3CCCCN(C(=O)Nc4cc(F)ccc4F)C[C@H]23)cc1 the results were T cruzi growth-1 102*, Pf Dd2 growth -62, KDM4C inh 3, T cruzi growth-2 111*, T cruzi growth-3 62, 3T3 cytotox 10 and NIH3T3 tox 2 104*.
Screening CN1c2ccc(-c3cccc(C#N)c3)cc2[C@H]2[C@H](CCN2S(=O)(=O)c2ccccc2)[C@H]1CO returned T cruzi growth-1 101*, Pf Dd2 growth 5, KDM4C inh -3, T cruzi growth-2 108*, T cruzi growth-3 82, 3T3 cytotox 19 and NIH3T3 tox 2 26*.
`N#C[C@H]1[C@H](c2ccc(C#CC3CCCC3)cc2)[C@H](CO)N1C(=O)Cc1ccccn1` gave Pf Dd2 growth -43 and KDM4C inh 0.
`CC(C)CC#Cc1cnc2c(c1)C(=O)N([C@H](C)CO)C[C@H](C)[C@@H](CN(C)Cc1ccc(F)cc1)O2` gave T cruzi growth-1 48, Pf Dd2 growth -30, KDM4C inh -1 and IDH1 mut inh -2.
C[C@H]1CN([C@@H](C)CO)S(=O)(=O)c2ccc(C#CC3CC3)cc2O[C@@H]1CN(C)Cc1ccccc1 was read as T cruzi growth-1 111*, Pf Dd2 growth -43, KDM4C inh -3, IDH1 mut inh 0, T cruzi growth-2 100*, T cruzi growth-3 93, 3T3 cytotox -12 and NIH3T3 tox 2 105*.
Screening C[C@H]1CN([C@@H](C)CO)C(=O)c2cc(/C=C/c3ccccc3)cnc2O[C@@H]1CN(C)S(=O)(=O)c1ccc(F)cc1 returned T cruzi growth-1 83*, Pf Dd2 growth -61, KDM4C inh 1, IDH1 mut inh -4, T cruzi growth-2 100*, T cruzi growth-3 71, 3T3 cytotox 10 and NIH3T3 tox 2 12.
Screening Cc1ccc(NC(=O)CSc2nc(C)cc(-c3ccccc3)n2)cc1 returned IDH1 mut inh -1.
`C[C@H]1CCCCO[C@H](CN(C)C(=O)Nc2ccc(F)cc2)[C@@H](C)CN([C@@H](C)CO)C(=O)c2cc(NC(=O)Nc3cccc4ccccc34)ccc2O1` gave T cruzi growth-1 117*, Pf Dd2 growth -46, KDM4C inh 0, IDH1 mut inh 0, T cruzi growth-2 113*, T cruzi growth-3 93, 3T3 cytotox -17 and NIH3T3 tox 2 -18.
Screening CC(C)C#Cc1ccc2c(c1)O[C@@H](CN(C)Cc1cccnc1)[C@H](C)CN([C@@H](C)CO)S2(=O)=O returned T cruzi growth-1 107*, Pf Dd2 growth -51, KDM4C inh 17, T cruzi growth-2 99*, T cruzi growth-3 92, 3T3 cytotox 56* and NIH3T3 tox 2 67*.
C[C@@H]1CCCCO[C@H](CN(C)Cc2ccc3c(c2)OCO3)[C@H](C)CN([C@@H](C)CO)C(=O)c2cc(NC(=O)Nc3cccc4ccccc34)ccc2O1 was read as T cruzi growth-1 116*, Pf Dd2 growth -78, KDM4C inh -3, IDH1 mut inh -7, T cruzi growth-2 92, T cruzi growth-3 103*, 3T3 cytotox 24 and NIH3T3 tox 2 103*.
C[C@@H]1CCCCO[C@@H](CN(C)Cc2ccc(C(F)(F)F)cc2)[C@H](C)CN([C@H](C)CO)C(=O)c2cc(NC(=O)Nc3ccc4c(c3)OCO4)ccc2O1 was read as T cruzi growth-1 79, Pf Dd2 growth -6 and KDM4C inh -1.
N#C[C@H]1[C@@H](c2ccc(C#Cc3cccc(F)c3)cc2)[C@@H](CO)N1C(=O)C1CCCC1 was read as T cruzi growth-1 93, Pf Dd2 growth -15 and KDM4C inh 2.
C[C@@H]1CCCCO[C@H](CN(C)C(=O)Nc2ccc(C(F)(F)F)cc2)[C@@H](C)CN([C@H](C)CO)C(=O)c2cc(NC(=O)Nc3ccc(F)cc3)ccc2O1 was read as T cruzi growth-1 inconclusive, Pf Dd2 growth -23, KDM4C inh 0 and IDH1 mut inh 0.
C[C@H]1CCCCO[C@H](CN(C)Cc2ccncc2)[C@@H](C)CN([C@@H](C)CO)C(=O)c2cc(NC(=O)CCCN(C)C)ccc2O1 was read as T cruzi growth-1 99*, Pf Dd2 growth 28, KDM4C inh 8, IDH1 mut inh 11, T cruzi growth-2 -1, T cruzi growth-3 20, 3T3 cytotox 8 and NIH3T3 tox 2 4.
COCC(=O)N1CCCCN2[C@@H](CO)[C@H](c3ccc(C#Cc4cccnc4)cc3)[C@@H]2C1 was read as T cruzi growth-1 99*, Pf Dd2 growth 21, KDM4C inh 0, T cruzi growth-2 93, T cruzi growth-3 36, 3T3 cytotox 13 and NIH3T3 tox 2 22.
`Cc1ccc(-c2ccc([C@H]3[C@@H](CO)N4CCCCN(C(=O)c5ccc(F)cc5)C[C@H]34)cc2)cc1` gave T cruzi growth-1 103*, Pf Dd2 growth -50, KDM4C inh -2, T cruzi growth-2 106*, T cruzi growth-3 101*, 3T3 cytotox 46* and NIH3T3 tox 2 104*.
For C[C@H]1CN([C@@H](C)CO)S(=O)(=O)c2ccc(C#CCN(C)C)cc2O[C@@H]1CN(C)Cc1ccccn1 the results were T cruzi growth-1 101*, Pf Dd2 growth -51, KDM4C inh 1, IDH1 mut inh 0, T cruzi growth-2 97*, T cruzi growth-3 99*, 3T3 cytotox 4 and NIH3T3 tox 2 12.
Cc1ccc(S(=O)(=O)Nc2ccc3c(c2)C(=O)N([C@H](C)CO)C[C@H](C)[C@H](CN(C)CC2CCCCC2)OCCCC[C@H](C)O3)cc1 was read as T cruzi growth-1 inconclusive, Pf Dd2 growth -58, KDM4C inh 4, IDH1 mut inh 0, T cruzi growth-2 100*, T cruzi growth-3 94, 3T3 cytotox 8 and NIH3T3 tox 2 102*.
Screening COc1ccccc1NC(=O)N1CCCCN2[C@H](C1)[C@@H](c1ccc(C#Cc3ccccc3)cc1)[C@@H]2CO returned T cruzi growth-1 107*, Pf Dd2 growth -48, KDM4C inh -3, T cruzi growth-2 99*, T cruzi growth-3 109*, 3T3 cytotox 36* and NIH3T3 tox 2 105*.
